Calls of active or inactive are those of the source. The calls are words filed in the database; no cut-off is given here.
What was measured:
D(1A) dopamine receptor [1] = target: T1, D(1A) dopamine receptor (Homo sapiens, UniProt P21728); test: Antagonist activity at dopamine D1 receptor (unknown origin) expressed in HEK293 cells assessed as inhibition of [35S]GTPgammaS binding by scintillation proximity assay; assay type: functional, cell-based
[2] = target: T2, 5-hydroxytryptamine receptor 1A (Homo sapiens) (UniProt P08908); test: (§1) Agonist activity at 5-HT1A receptor (unknown origin) expressed in HEK293 cells assessed as […] of [35S]GTPgammaS binding by scintillation proximity assay; assay type: functional, cell-based
T2 sequence (whole entry): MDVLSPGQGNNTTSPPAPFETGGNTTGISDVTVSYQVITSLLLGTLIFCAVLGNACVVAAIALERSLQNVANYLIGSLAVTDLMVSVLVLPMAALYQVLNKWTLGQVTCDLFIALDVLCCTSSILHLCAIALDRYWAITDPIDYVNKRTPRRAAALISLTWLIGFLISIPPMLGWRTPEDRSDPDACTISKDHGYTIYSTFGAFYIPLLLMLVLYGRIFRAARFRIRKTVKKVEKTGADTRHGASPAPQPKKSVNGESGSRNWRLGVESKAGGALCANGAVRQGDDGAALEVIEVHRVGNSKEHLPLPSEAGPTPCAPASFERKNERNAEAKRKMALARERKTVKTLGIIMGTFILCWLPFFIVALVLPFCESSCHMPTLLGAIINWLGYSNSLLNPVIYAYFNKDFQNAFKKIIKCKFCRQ

[3] = target: T3, 5-hydroxytryptamine receptor 1A (Homo sapiens, UniProt P08908); test: as §1; assay type: functional, cell-based
T3 sequence (P08908 whole entry): T2 sequence (whole entry)

D(1A) dopamine receptor [4] = target: T1, D(1A) dopamine receptor; test: Displacement of [3H]SCH23390 from dopamine D1 receptor (unknown origin) expressed in human HEK293 cells by liquid scintillation counter; assay type: cell-based
Outline: (§2)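 Stably transfected HEK293T D1 membranes, […], duplicate incubation 50 min at 30 °C with [3H]SCH23390 in 50 mM Tris, 4 mM MgCl2, pH 7.4. Nonspecific binding with 10 μM SCH23390. GF/B filtration, scintillation counting.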

Rattus norvegicus [5] = test: Effect on baseline startle reactivity in Sprague-Dawley rat schizophrenia model at 5 mg/kg, ip administered 10 mins prior testing monitored for 5 mins; assay type: ADME, organism-based; design: dose 5 mg/kg, route intraperitoneal; details: in vivo
Outline: (§3)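 Male Sprague-Dawley rats were pretreated ip with saline or compound 10 min before PCP (5 mg/kg, ip). Acoustic startle was tested 5 min after PCP, following 3 min acclimation: 40 ms, 120 dB pulse with prepulse trials, 74 dB background, 15–25 s intertrial interval, session about 20 min. %PPI = [1 − (prepulse+pulse)/(pulse alone)]×100. Startle = mean of pulse-alone trials, first 3 excluded.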

[6] = target: T2, 5-hydroxytryptamine receptor 1A (Homo sapiens); test: Inhibition of [3H]8-OH-DPAT binding to 5-HT1A receptor (unknown origin) expressed in HEK293 cells at 10 uM by liquid scintillation counter relative to control; assay type: cell-based
Outline: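 Membranes of HEK293T stably transfected with 5-HT1A, […], incubated in duplicate 50 min at 30 °C with [3H]8-OH-DPAT in 50 mM Tris, 4 mM MgCl2, pH 7.4. Nonspecific binding with 10 μM WAY100635. Filtration on GF/B, cold Tris/EDTA wash, scintillation counting.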

D(2) dopamine receptor [7] = target: T4, D(2) dopamine receptor (Homo sapiens, UniProt P14416); details: HEK293, at 10 µM
D(1A) dopamine receptor [8] = target: T1, D(1A) dopamine receptor; test: Agonist activity at dopamine D1 receptor (unknown origin) expressed in HEK293 cells assessed as stimulation of [35S]GTPgammaS binding by scintillation proximity assay; assay type: functional, cell-based
[9] = target: 5-hydroxytryptamine receptor 2A (Homo sapiens, UniProt P28223); test: Inhibition of [3H]Ketanserin binding to 5-HT2A receptor (unknown origin) expressed in HEK293 cells at 10 uM by liquid scintillation counter relative to control; assay type: cell-based
Outline: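 Membranes of HEK293T stably transfected with 5-HT2A, […], incubated in duplicate 15 min at 37 °C with [3H]ketanserin in 50 mM Tris, 4 mM MgCl2, pH 7.4. […] GF/B filtration, cold wash, scintillation counting.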

Rattus norvegicus [10] = test: Antipsychotic activity in Sprague-Dawley rat schizophrenia model assessed as inhibition of PCP-induced hyperlocomotion at 10 mg/kg, ip administered 10 mins prior testing […]; assay type: functional, organism-based; design: dose 10 mg/kg
Rattus norvegicus [11] = test: Antipsychotic activity in Sprague-Dawley rat schizophrenia model assessed as inhibition of PCP-induced prepulse inhibition at 5 mg/kg, ip administered 10 mins prior testing monitored for 5 mins; assay type: functional, organism-based; design: dose 5 mg/kg; outline: as §3
Rattus norvegicus [12] = test: Antipsychotic activity in Sprague-Dawley rat schizophrenia model assessed as inhibition of PCP-induced prepulse inhibition at 10 mg/kg, ip administered 10 mins prior testing monitored for 5 mins; assay type: functional, organism-based; design: dose 10 mg/kg; outline: as §3
D(1A) dopamine receptor [13] = target: T1, D(1A) dopamine receptor; test: Inhibition of [3H]SCH23390 binding to dopamine D1 receptor (unknown origin) expressed in human HEK293 cells at 10 uM by liquid scintillation counter relative to control; assay type: cell-based; outline: as §2
[14] = target: T3, 5-hydroxytryptamine receptor 1A; test: Displacement of [3H]8-OH-DPAT from 5-HT1A receptor (unknown origin) expressed in HEK293 cells by liquid scintillation counter; assay type: cell-based
D(2) dopamine receptor [15] = target: T4, D(2) dopamine receptor
Rattus norvegicus [16] = test: Antipsychotic activity in ip dosed Sprague-Dawley rat schizophrenia model assessed as inhibition of PCP-induced hyperlocomotion administered 10 mins prior testing monitored for 5 mins; assay type: functional, organism-based
Outline: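 Male Sprague-Dawley rats (230–280 g) given saline or compound ip 10 min before PCP 5 mg/kg. Starting 5 min after PCP, rats were video-tracked in a 40×40×45 cm open field for 30 min. Total distance recorded; n = 6–12 per group; one-way ANOVA with Tamhane post hoc test.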

D(2) dopamine receptor [17] = target: T4, D(2) dopamine receptor; test: Displacement of [3H]spiperone from dopamine D2 receptor (unknown origin) expressed in human HEK293 cells by liquid scintillation counter; assay type: cell-based
Rattus norvegicus [18] = test: Antipsychotic activity in Sprague-Dawley rat schizophrenia model assessed as effect on 120 db noise-induced absolute acoustic startle responses at 5 mg/kg, ip administered 10 mins prior testing monitored for 5 mins; assay type: functional, organism-based; design: dose 5 mg/kg; outline: as §3
Rattus norvegicus [19] = test: In vivo agonist activity at 5-HT1A receptor in WAY100635 pre-treated Sprague-Dawley rat DA neuron assessed as increase in bursts at 1 mg/kg, iv; assay type: functional, organism-based; design: dose 1 mg/kg
Outline: (§4)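 Anesthetized (chloral hydrate) Sprague-Dawley rats given raclopride, then WAY100635 before compound 1 mg/kg. VTA DA neuron single-unit firing rate and bursts analysed every 10 s as % of post-raclopride baseline. n = 5, paired t-test.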

Rattus norvegicus [20] = test: In vivo agonist activity at 5-HT1A receptor in Sprague-Dawley rat DA neuron assessed as increase in bursts at 1 mg/kg, iv in presence of WAY100635; assay type: functional, organism-based; design: dose 1 mg/kg
Outline: (§5)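 VTA DA neuron single-unit recording in chloral hydrate-anesthetized Sprague-Dawley rats after raclopride 0.1 mg/kg. Compound 1 mg/kg was followed by WAY100635 1.0 mg/kg. Firing rate and bursting were analysed in 10 s bins relative to the post-raclopride baseline.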

Rattus norvegicus [21] = test: In vivo agonist activity at 5-HT1A receptor in Sprague-Dawley rat DA neuron assessed as increase in firing rate at 1 mg/kg, iv; assay type: functional
Outline: (§6)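 Male Sprague-Dawley rats under chloral hydrate anesthesia (400 mg/kg ip) at 37 °C. Single-unit recording of VTA DA neurons by glass microelectrode. Raclopride 0.1 mg/kg given first, then compound 1 mg/kg. Firing rate and bursts analysed every 10 s as % of post-raclopride baseline. n = 5, paired t-test.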

Rattus norvegicus [22] = test: Effect on prepulse inhibition in Sprague-Dawley rat schizophrenia model at 5 mg/kg, ip administered 10 mins prior testing monitored for 5 mins; assay type: ADME, organism-based; design: dose 5 mg/kg, route intraperitoneal; details: in vivo; outline: as §3
Rattus norvegicus [23] = test: Antipsychotic activity in Sprague-Dawley rat schizophrenia model assessed as inhibition of PCP-induced hyperlocomotion at 2.5 mg/kg, ip administered 10 mins prior testing […]; assay type: functional, organism-based; design: dose 2.5 mg/kg
Rattus norvegicus [24] = test: In vivo agonist activity at 5-HT1A receptor in WAY100635 pre-treated Sprague-Dawley rat DA neuron assessed as increase in firing rate at 1 mg/kg, iv; assay type: functional, organism-based; design: dose 1 mg/kg; outline: as §4
Rattus norvegicus [25] = test: In vivo agonist activity at 5-HT1A receptor in Sprague-Dawley rat DA neuron assessed as increase in firing rate at 1 mg/kg, iv in presence of WAY100635; assay type: functional, organism-based; design: dose 1 mg/kg; outline: as §5
Rattus norvegicus [26] = test: In vivo agonist activity at 5-HT1A receptor in Sprague-Dawley rat DA neuron assessed as increase in bursts at 1 mg/kg, iv; assay type: functional, organism-based; design: dose 1 mg/kg; outline: as §6

T1 sequence (P21728 whole entry): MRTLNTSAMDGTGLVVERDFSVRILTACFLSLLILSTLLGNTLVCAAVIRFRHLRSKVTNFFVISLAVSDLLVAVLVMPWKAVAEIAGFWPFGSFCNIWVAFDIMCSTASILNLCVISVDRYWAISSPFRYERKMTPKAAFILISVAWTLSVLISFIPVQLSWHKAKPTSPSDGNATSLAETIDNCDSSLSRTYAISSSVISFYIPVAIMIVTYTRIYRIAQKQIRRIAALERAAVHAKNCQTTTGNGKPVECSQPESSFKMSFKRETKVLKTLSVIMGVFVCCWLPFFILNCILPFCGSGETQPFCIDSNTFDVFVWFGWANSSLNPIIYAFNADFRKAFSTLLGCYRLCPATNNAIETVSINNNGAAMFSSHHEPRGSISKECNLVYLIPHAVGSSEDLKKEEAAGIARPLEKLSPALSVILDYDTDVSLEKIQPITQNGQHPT
T4 sequence (P14416 whole entry): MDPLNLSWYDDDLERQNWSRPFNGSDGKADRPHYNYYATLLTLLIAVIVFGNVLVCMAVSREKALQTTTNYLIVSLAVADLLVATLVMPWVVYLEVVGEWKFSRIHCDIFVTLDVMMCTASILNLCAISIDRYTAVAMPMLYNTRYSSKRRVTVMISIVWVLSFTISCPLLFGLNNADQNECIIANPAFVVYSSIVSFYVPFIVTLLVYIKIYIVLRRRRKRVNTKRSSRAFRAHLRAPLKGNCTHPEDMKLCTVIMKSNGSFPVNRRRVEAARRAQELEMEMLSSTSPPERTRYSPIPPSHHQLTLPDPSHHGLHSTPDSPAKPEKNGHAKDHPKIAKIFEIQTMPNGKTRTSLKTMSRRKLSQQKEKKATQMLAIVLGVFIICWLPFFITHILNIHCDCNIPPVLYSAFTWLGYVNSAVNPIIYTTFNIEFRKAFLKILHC
Chain of 5-hydroxytryptamine receptor 2A (P28223 whole entry): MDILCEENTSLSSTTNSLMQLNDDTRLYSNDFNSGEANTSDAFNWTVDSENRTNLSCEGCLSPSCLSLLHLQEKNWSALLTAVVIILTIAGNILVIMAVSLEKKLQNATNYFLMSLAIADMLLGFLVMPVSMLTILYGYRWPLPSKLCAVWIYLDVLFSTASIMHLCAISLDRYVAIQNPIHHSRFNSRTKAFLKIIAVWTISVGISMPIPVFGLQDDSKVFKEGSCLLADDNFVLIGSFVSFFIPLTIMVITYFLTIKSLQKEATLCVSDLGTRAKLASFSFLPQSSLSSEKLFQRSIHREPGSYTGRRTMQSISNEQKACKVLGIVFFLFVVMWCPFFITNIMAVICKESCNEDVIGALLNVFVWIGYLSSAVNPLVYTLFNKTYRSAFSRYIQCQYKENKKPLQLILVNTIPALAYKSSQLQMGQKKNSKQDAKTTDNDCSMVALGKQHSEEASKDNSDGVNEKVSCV

Row | SMILES | IC50 (D(1A) dopamine receptor [1]) [nM] | Emax [2] [%] | EC50 [3] [nM] | Ki (D(1A) dopamine receptor [4]) [nM] | Activity (Rattus norvegicus [5]) | inhibition [6] [%] | inhibition (D(2) dopamine receptor [7]) [%] | EC50 (D(1A) dopamine receptor [8]) [nM] | inhibition [9] [%] | inhibition (Rattus norvegicus [11]) | inhibition (D(1A) dopamine receptor [13]) [%] | Ki [14] [nM] | IC50 (D(2) dopamine receptor [15]) [nM] | inhibition (Rattus norvegicus [16]) | Ki (D(2) dopamine receptor [17]) [nM] | Activity (Rattus norvegicus [18]) | other results
1 | COc1c(O)ccc2c1CN1CCc3cc4c(cc3[C@@H]1C2)OCO4 | 17400 | 80.7 | 13500 | 6.3 | Non-toxic | 95.7 | 92.8 | 16000 | 73.6 | Active | 99.7 | 908 | 1000 | Dose-dependent effect | 145 | inactive | inhibition (Rattus norvegicus [10]): Active; inhibition (Rattus norvegicus [12]): Active
2 | COc1cc2c(cc1OC)[C@@H]1Cc3ccc(O)c(OC)c3CN1CC2 | 21300 | 156 | 190 | 50 | Non-toxic | 97.4 | 88.8 | 1350 | 68.8 | Active | 98.8 | 149 | 18700 | Dose-dependent effect | 305 | inactive | Activity (Rattus norvegicus [19]): inactive; Activity (Rattus norvegicus [20]): inactive; Activity (Rattus norvegicus [21]): 128.3%; Activity (Rattus norvegicus [22]): Non-toxic; inhibition (Rattus norvegicus [23]): Active; Activity (Rattus norvegicus [24]): inactive; Activity (Rattus norvegicus [25]): inactive; Activity (Rattus norvegicus [26]): Active

Reference: ChEMBL document CHEMBL2331343 (Bioorg Med Chem, 2013)
